What was measured:
[1] = folding enthalpy; higher = less favourable; fluorescence melt of hairpins on a sequencing array, two-state fit; settings: sodium 0.088 M
How it was run: (§1)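 Cy3 fluorescence of library hairpins on a sequenced MiSeq flow cell, with annealed Cy3 and quencher oligos, was imaged in 50 mM Na-HEPES pH 8.0, 25 mM NaCl in 2.5 °C steps up to 60 °C. Signals were normalised to pre-quench Cy3 and to control variants. Melting temperature and folding enthalpy came from bootstrapped two-state fits, inverse-variance combined over four replicates. Fitted temperatures were raised by 9.35 °C to match UV melts.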

[2] = melting temperature; fluorescence melt of hairpins on a sequencing array, two-state fit, raised by 9.35 °C to match UV melts; settings: sodium 0.088 M
How it was run: as §1

Sequence | folding enthalpy [1] [kcal/mol] | Tm [2] [°C]
GCTGGGCGAAAGCTCTGC ((.(.((....)).).)) | -22.3 | 53.1
GCTGGGGGAAACCCCAAC (.(((((....))))).) | -13.2 | 38.5
GCTGGGGGAAACCCCGGC ((.((((....)))).)) | -33.8 | 65.5
GCTGGGGGAAACCCTAGC (((.(((....))).))) | -36.2 | 53.2
GCTGGGGGAAACTCCGGC ((.((.(....).)).)) | -31.1 | 47.1
GCTGGTGGAAACACCAAC (.(((((....))))).) | -14.4 | 41.3
GCTGGTGGAAACACTAGC (((.(((....))).))) | -40.8 | 51.3
GCTGGTGGAAACATCGGC ((.(.((....)).).)) | -30.4 | 43
GCTGTACGAAAGTAAAGC (((.(((....))).))) | -30.2 | 49.6
GCTGTACGAAAGTATAGC (((.(((....))).))) | -39.6 | 54
GCTGTCCGAAAGGAGAGC (((.(((....))).))) | -34 | 57
GCTGTCCGAAAGGATAGC (((.(((....))).))) | -39.6 | 59.3
GCTGTCGAAAGACACAGC ((((((....)))..))) | -14.7 | 48.3
GCTGTCGAAAGACAGAGC ((((((....)))..))) | -13.6 | 54.8
GCTGTCGAAAGACTGAGC ((((((....)))..))) | -18.5 | 43
GCTGTCGGAAACGACAAC (.(((((....))))).) | -12.9 | 40.9
GCTGTCGGAAACGATAGC (((.(((....))).))) | -57.3 | 53.4
GCTGTCGGAAACGGTAGC (((..((....))..))) | -28.9 | 41.8
GCTGTCTCGAAAGAGAGC (((..(((....)))))) | -15.5 | 38.3
GCTGTGAAAACAGC (((((....))))) | -30.2 | 63.3
GCTGTGACGAAAGTCAGC (((..(((....)))))) | -15.1 | 47
GCTGTGCGAAAGCAACGC ((..(((....)))..)) | -13.7 | 49.9
GCTGTGCGAAAGCAGCGC ((..(((....)))..)) | -21 | 57.1

Sequence | folding enthalpy [1] [kcal/mol] | Tm [2] [°C]
GCTGTGCGAAAGCAGGGC ((..(((....)))..)) | -21.1 | 50.3
GCTGTGCGAAAGCCCAGC ((((.((....)).)))) | -28.1 | 61.8
GCTGTGCGAAAGCCCCGC ((.(.((....)).).)) | -12.5 | 31.1
GCTGTGCGAAAGCGTAGC (((..((....))..))) | -17.6 | 49.5
GCTGTGCGAAAGCTCAGC ((((.((....)).)))) | -36.8 | 68
GCTGTGCGAAAGCTCTGC ((.(.((....)).).)) | -22.1 | 44.6
GCTGTGCGAAAGCTTAGC (((..((....))..))) | -22.5 | 41.9
GCTGTGGGAAACTACAGC (((((.(....).))))) | -41.4 | 53.1
GCTGTTACGAAAGTAAGC (((..(((....)))))) | -21.1 | 37.8
GCTGTTCGAAAGAAAGC (((.(((....)))))) | -15.6 | 36.7
GCTGTTGGAAACAACAGC (((((((....))))))) | -44.5 | 67.1
GCTGTTGGAAACGATAGC (((.(.(....).).))) | -20.9 | 32
GCTGTTTCGAAAGAAAGC (((..(((....)))))) | -15.7 | 27.6
GCTTAAGGAAACTTAAGC (((((((....))))))) | -39.6 | 53.2
GCTTAATCGAAAGATAGC (((..(((....)))))) | -16.4 | 30.8
GCTTACCGAAAGGTTAGC (((.(((....))).))) | -35 | 52.8
GCTTACGAAAGTAACAGC ((((((....)))..))) | -16.2 | 37
GCTTACGAAAGTAAGAGC ((((((....)))..))) | -18.5 | 45.4
GCTTACGAAAGTAATAGC ((((((....)))..))) | -17.8 | 38.6
GCTTACGAAAGTACAGC ((((((....))).))) | -23.4 | 41.4
GCTTACGAAAGTAGTAGC ((((((....)))..))) | -27.9 | 34.8
GCTTAGAAATAAGC (((((....))))) | -18 | 40.5
GCTTAGACGAAAGTCAGC (((..(((....)))))) | -18.2 | 41.6

Sequence | folding enthalpy [1] [kcal/mol] | Tm [2] [°C]
GCTTAGCCGAAAGGCAGC (((..(((....)))))) | -16.4 | 45.5
GCTTAGCGAAAGCAAAGC ((((.((....)).)))) | -23.6 | 59.8
GCTTAGCGAAAGCAGAGC (((..((....))..))) | -19 | 50
GCTTAGCGAAAGCCAAGC ((((.((....)).)))) | -22.1 | 53.5
GCTTAGCGAAAGCTATGC ((.((((....)))).)) | -26.6 | 59.5
GCTTAGCGAAAGCTTAGC (((.(((....))).))) | -43.1 | 51.9
GCTTAGGAAACTAAGC ((((((....)))))) | -31.7 | 52.7
GCTTAGGGAAACCCAAGC ((((.((....)).)))) | -26.7 | 44
GCTTAGGGAAACCTAAGC (((((((....))))))) | -34 | 59.8
GCTTATCCGAAAGGAAGC (((..(((....)))))) | -15.5 | 34.3
GCTTATCGAAAGATAGC (((.(((....)))))) | -27.5 | 43.4
GCTTATGGAAACATAGGC ((.((((....)))).)) | -32.8 | 41.6
GCTTCACGAAAGTGCAGC (((.(((....))).))) | -27.7 | 51.6
GCTTCACGAAAGTGTAGC (((.(((....))).))) | -30.2 | 53.8
GCTTCAGCGAAAGCTAGC (((..(((....)))))) | -9.89 | 41.2
GCTTCAGGAAACTAAAGC ((((.((....)).)))) | -26.3 | 28.7
GCTTCCACGAAAGTGAGC (((..(((....)))))) | -12.3 | 33.7
GCTTCCGAAAGGAACAGC ((((((....)))..))) | -15.1 | 38.3
GCTTCCGAAAGGACAAGC ((((((....)))..))) | -24.2 | 38.5
GCTTCCGAAAGGACGAGC ((((((....)))..))) | -18.8 | 37.6
GCTTCCGAAAGGAGGAGC ((((((....)))..))) | -21 | 39.1
GCTTCCGAAAGGATTAGC ((((((....)))..))) | -23.2 | 38.3
GCTTCCGGAAACGGAGGC ((.((((....)))).)) | -36.4 | 54.6

Sequence | folding enthalpy [1] [kcal/mol] | Tm [2] [°C]
GCTTCGACGAAAGTCAGC (((..(((....)))))) | -13.1 | 33.5
GCTTCGCCGAAAGGCAGC (((..(((....)))))) | -10.4 | 40.9
GCTTCGCGAAAGCATAGC (((..((....))..))) | -14.5 | 36.3
GCTTCGCGAAAGCCATGC ((.(.((....)).).)) | -9.05 | 34.6
GCTTCGCGAAAGCCCAGC (((..((....))..))) | -7.98 | 31.2
GCTTCGCGAAAGCGATGC ((.((((....)))).)) | -17.4 | 65.7
GCTTCGCGAAAGCGTAGC (((.(((....))).))) | -42.6 | 55.7
GCTTCGGGAAACCGAAAC (.(((((....))))).) | -15.4 | 40.2
GCTTCTCGAAAGAGCAGC (((.(((....))).))) | -24 | 46.8
GCTTCTGGAAACGGAAGC (((((.(....).))))) | -46.4 | 51.6
GCTTGAGAAATCAAGC ((((((....)))))) | -35.3 | 55.8
GCTTGAGCGAAAGCTAGC (((..(((....)))))) | -13.9 | 47.8
GCTTGAGGAAACTCAAGC (((((((....))))))) | -41.9 | 62.8
GCTTGAGGAAACTCAGGC ((.((((....)))).)) | -32.9 | 47.6
GCTTGCCCGAAAGGGAGC (((..(((....)))))) | -14.7 | 48.1
GCTTGCGAAAGCAAAAGC ((((((....)))..))) | -17.8 | 52.8
GCTTGCGAAAGCAGCAGC ((((((....)))..))) | -11.4 | 46.4
GCTTGCGGAAACACAAGC (((((.(....).))))) | -23.6 | 46.8
GCTTGCGGAAACGCAGGC ((.((((....)))).)) | -35.1 | 62.8
GCTTGGCGAAAGCACAGC (((..((....))..))) | -18.2 | 42.2
GCTTGGCGAAAGCATAGC (((..((....))..))) | -20.3 | 46.2
GCTTGGCGAAAGCCAGC (((.(((....)))))) | -14.3 | 59

Reference: the array DNA melting data of Ke et al. (doi:10.1101/2024.01.08.574731)
